The values that follow come from ChEMBL document CHEMBL1122877, “New antihistaminic N-heterocyclic 4-piperidinamines. 1. Synthesis and antihistaminic activity of N-(4-piperidinyl)-1H-benzimidazol-2-amines” (1985).

Some results are limits rather than exact numbers.

Test [1] relates to Cavia porcellus. In words: Protection against intravenous histamine lithality in Guinea pigs 48 hour after oral administration. It is filed as functional. As to conditions: read-out: PD50. An outline of the steps: (§1)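 Male albino guinea pigs (280-360 g) given oral doses in 2-fold increments 3, 24 or 48 h before iv histamine dihydrochloride 1.25 mg/kg. Protection is survival at 1 h. PD50 by Finney from 4-6 animals per dose and time point, at least 3 doses from a geometric series 0.0025-5 mg/kg. Estimated PD50 uses at least 2 animals per dose.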

Test [2] can be described thus: In vivo protection from compound 48/80 induced lethality test in rats 1 hour after subcutaneous administration. The format is functional. The note with it: Rattus norvegicus, sc. In a few lines:
(§2)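 Male inbred Wistar rats (240-260 g), fasted overnight, held at 21 ± 1 °C and 65 ± 5% RH. Dosed sc or orally, vehicle 0.9% NaCl. Endpoint is survival at 4 h. ED50 by Finney from 5 rats per dose, at least 3 doses from a geometric series 0.0025-40 mg/kg. Estimated ED50 uses at least 2 rats per dose.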

For test [3], the system named is Cavia porcellus. As to the kind of experiment: Protection against intravenous histamine lithality in Guinea pigs 24 hour after oral administration. The note with it: for ED50: read-out: PD50. It is filed as functional. In a few lines: as §1
The test system of test [4] is Cavia porcellus. In words: Protection against intravenous histamine lithality in Guinea pigs 3 hour after oral administration. It is filed as functional. The note with it: for ED50: read-out: PD50. An outline of the steps:
as §1

Test [5] in a line: In vivo anti-histaminic protection from 48/80 induced lethality in rats 2 hours after oral administration. It is filed as functional. As to conditions: Rattus norvegicus. An outline of the steps: as §2
Test [6] in a line: In vivo anti-histaminic protection from 48/80 induced lethality in rats 2 hour after oral administration. As to conditions: Rattus norvegicus. It is filed as functional. An outline of the steps:
as §2

A short description of test [7]: In vivo anti-histaminic protection from 48/80 induced lethality in rats 1 hour after subcutaneous administration. It is filed as functional. The note with it: Rattus norvegicus, sc. In a few lines: as §2
The target of test [8] is Histamine H1 receptor (Cavia porcellus) (UniProt P31389). In words: In vitro inhibition of histamine(H1) induced contraction of guinea pig ileum. The format is functional, tissue-based. An outline of the steps:
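Isolated guinea pig ileum in a bath. Cumulative histamine curves every 5 min, logarithmically increasing doses (5.4 × 10^-8, 1.6 × 10^-7, 5.4 × 10^-7 M, ...) until maximal contraction. Repeated after 5 min antagonist contact, then washout and two further curves. Highest test dose normally 0.04 mg/L. A10 = antagonist concentration giving a 10-fold rightward shift of the histamine curve.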

Sequence of Histamine H1 receptor (Cavia porcellus) (P31389 whole entry): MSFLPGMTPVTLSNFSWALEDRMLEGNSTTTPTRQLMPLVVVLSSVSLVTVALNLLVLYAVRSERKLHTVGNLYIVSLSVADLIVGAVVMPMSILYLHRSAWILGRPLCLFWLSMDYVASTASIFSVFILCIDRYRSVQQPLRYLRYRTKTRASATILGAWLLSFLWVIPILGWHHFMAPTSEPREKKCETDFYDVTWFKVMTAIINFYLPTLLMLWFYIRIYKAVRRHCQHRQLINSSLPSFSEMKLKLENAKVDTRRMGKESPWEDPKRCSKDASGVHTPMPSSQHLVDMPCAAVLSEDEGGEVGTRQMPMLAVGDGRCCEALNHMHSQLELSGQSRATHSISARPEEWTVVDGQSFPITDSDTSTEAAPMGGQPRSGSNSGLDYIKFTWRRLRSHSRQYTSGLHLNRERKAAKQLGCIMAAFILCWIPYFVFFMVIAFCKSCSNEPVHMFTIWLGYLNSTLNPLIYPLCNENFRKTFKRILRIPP

Regarding `Oc1nc2ccccc2n1CCCN1CCC(Nc2nc3ccccc3n2Cc2ccccc2)CC1`, the ED50 in the test on Cavia porcellus [1] is > 0.6 mg/kg; in test [2] it was 1.25 mg/kg; with Cavia porcellus [3], 0.6 mg/kg; with Cavia porcellus [4] it was 0.16 mg/kg; in test [5], 2.5 mg/kg.

As to `CCn1c(N(C)C2CCN(CCc3ccccc3)CC2)nc2ccccc21`, the figures for the ED50 in test [2] and in test [5] were 0.63 mg/kg and > 2.5 mg/kg, respectively.

Take `OC(COc1ccccc1)CN1CCC(Nc2nc3ccccc3n2Cc2ccccc2)CC1` (stereo not drawn): the ED50 in the test on Cavia porcellus [1] was > 0.6 mg/kg; in test [2], 1.25 mg/kg; with Cavia porcellus [3], 0.6 mg/kg; in the test on Cavia porcellus [4], 0.35 mg/kg; in test [5], 0.63 mg/kg.

In turn, `O=C(CCCN1CCC(Nc2nc3ccccc3n2Cc2ccccc2)CC1)c1ccc(F)cc1` had an ED50 in test [2] of 2.5 mg/kg.

Take `COc1cc(CCN2CCC(Nc3nc4ccccc4n3Cc3ccccc3)CC2)cc(OC)c1OC`: the ED50 is 0.63 mg/kg in test [2] and 1.25 mg/kg in test [5].

Take `COc1ccccc1CCN1CCC(Nc2nc3ccccc3n2Cc2ccccc2)CC1`: the figures for the ED50 in test [2] and in test [5] were 0.63 mg/kg and 1.25 mg/kg, respectively.

Turning to `CN(c1nc2ccccc2n1Cc1ccccc1)C1CCN(CCc2ccccc2)CC1`, the ED50 in test [2] was determined as 2.5 mg/kg.

With `CN(c1nc2ccccc2n1Cc1ccc(F)cc1)C1CCN(CCc2ccccc2)CC1`, the ED50 in test [2] and in test [5] was 1.25 mg/kg each time.

Consider `Brc1ccc(Cn2c(NC3CCN(CCc4ccccc4)CC3)nc3ccccc32)cc1`, for which, in test [2], the ED50 amounted to 1.25 mg/kg.

In the case of `C=CCN1CCC(Nc2nc3ccccc3n2Cc2ccccc2)CC1`, the ED50 in test [2] and in test [5] was 0.63 mg/kg each time.

Take `Fc1ccccc1Cn1c(NC2CCN(CCc3ccccc3)CC2)nc2ccccc21`: the ED50 in test [2] turned out to be 1.25 mg/kg; in test [5] it was 2.5 mg/kg.

With `c1ccc(Cn2c(NC3CCN(CCCOc4ccccc4)CC3)nc3ccccc32)cc1`, the ED50 in test [2] and in test [5] was 0.63 mg/kg in each case.

In the case of `CC(c1ccc(F)cc1)n1c(NC2CCN(CCc3ccccc3)CC2)nc2ccccc21` (stereo not drawn), the ED50 was 1.25 mg/kg in test [2] and > 2.5 mg/kg in test [5].

Take `Cc1ccc(Cn2c(N(C)C3CCN(CCc4ccccc4)CC3)nc3ccccc32)cc1`: the ED50 in test [2] worked out at 2.5 mg/kg.

For `CCn1c(NC2CCN(CCc3ccccc3)CC2)nc2ccccc21`, in test [2], the ED50 came out at 2.5 mg/kg.

Take `CC(Cn1c(NC2CCN(CCc3ccccc3)CC2)nc2ccccc21)c1ccccc1` (stereo not drawn): the ED50 in test [2] turned out to be 2.5 mg/kg.

In the case of `CC(c1ccccc1)N1CCC(Nc2nc3ccccc3n2Cc2ccccc2)CC1` (stereo not drawn), the values for the ED50 in test [2] and in test [5] were 1.25 mg/kg and > 2.5 mg/kg, respectively.

In the case of `CCCCN(c1nc2ccccc2[nH]1)C1CCN(CCc2ccccc2)CC1`, in test [2], the ED50 came to 2.5 mg/kg.

Consider `CN1CCC(Nc2nc3ccccc3n2C)CC1`, for which the ED50 in test [2] was > 2.5 mg/kg.

For the molecule `Oc1nc2ccccc2n1CCN1CCC(Nc2nc3ccccc3n2Cc2ccccc2)CC1`, the ED50 in test [2] is 0.31 mg/kg; in the test with Cavia porcellus [3], > 0.6 mg/kg; in the test on Cavia porcellus [4], 0.35 mg/kg; in test [5], 2.5 mg/kg.

`CCCCN1CCC(Nc2nc3ccccc3n2Cc2ccccc2)CC1`: the ED50 in test [6] is > 2.5 mg/kg; in test [7], 0.31 mg/kg.

In the case of `COc1ccc(CCN2CCC(Nc3nc4ccccc4n3Cc3ccccc3)CC2)cc1OC`, the results for the ED50 in test [2] and in test [5] were 1.25 mg/kg and > 2.5 mg/kg, respectively.

`Fc1ccc(CN2CCC(Nc3nc4ccccc4n3Cc3ccccc3)CC2)cc1` had an ED50 in test [2] of 2.5 mg/kg.

Regarding `CCn1c(N(Cc2ccccc2)C2CCN(CCc3ccccc3)CC2)nc2ccccc21`, the ED50 in test [2] is > 2.5 mg/kg.

`CCCCCn1c(NC2CCN(CCc3ccccc3)CC2)nc2ccccc21` showed an ED50 in test [2] of 2.5 mg/kg.

`CN(c1nc2ccccc2n1Cc1ccc(Br)cc1)C1CCN(CCc2ccccc2)CC1`: the ED50 in test [2] is 2.5 mg/kg.

In turn, `c1ccc(Cn2c(NC3CCN(CCc4cccs4)CC3)nc3ccccc32)cc1` gave an ED50 in test [2] of 0.63 mg/kg.

For `CN(C)CCOC(c1ccccc1)c1ccccc1` [DIPHENHYDRAMINE], the ED50 is 4 mg/kg in test [2], > 2.5 mg/kg in the test with Cavia porcellus [4] and 37.4 mg/kg in test [5]. Further, the A10 in test [8] came out at 0.66 mg/L.

`c1ccc(CCN2CCC(Nc3nc4ccccc4n3CCc3ccccc3)CC2)cc1`: the ED50 in test [2] was > 2.5 mg/kg.

With `CCCCn1c(NC2CCN(CCc3ccccc3)CC2)nc2ccccc21`, the ED50 in test [2] was 2.5 mg/kg.

`FC(F)(F)c1cccc(CCN2CCC(Nc3nc4ccccc4n3Cc3ccccc3)CC2)c1` had an ED50 in test [2] of 2.5 mg/kg.

As for `c1ccc(CCN2CCC(Nc3nc4ccccc4n3Cc3ccccn3)CC2)cc1`, the ED50 with Cavia porcellus [1] was > 0.16 mg/kg; in test [2], 0.16 mg/kg; in the test on Cavia porcellus [3], 0.12 mg/kg; in the test with Cavia porcellus [4], 0.12 mg/kg; in test [5], 2.5 mg/kg.

Consider `Cc1ccc(Cn2c(NC3CCN(CCc4ccccc4)CC3)nc3ccccc32)cc1`, for which the ED50 in test [2] amounted to 1.25 mg/kg; in test [5], 2.5 mg/kg.

`Cc1cccc(CCN2CCC(Nc3nc4ccccc4n3Cc3ccccc3)CC2)c1`: the values for the ED50 in test [2] and in test [5] were 1.25 mg/kg and 2.5 mg/kg, respectively.

In the case of `CN1CCC(=C2c3ccccc3CCc3cccnc32)CC1` [AZATADINE], the ED50 was > 2.5 mg/kg in the test with Cavia porcellus [1]; 0.049 mg/kg in test [2]; 1.36 mg/kg in the test on Cavia porcellus [3]; 0.014 mg/kg in the test with Cavia porcellus [4]; 0.48 mg/kg in test [5].

As to `CN(C)CCC(c1ccc(Cl)cc1)c1ccccn1` (stereo not drawn) [CHLORPHENIRAMINE], the ED50 in test [2] was 0.77 mg/kg; in test [5], 37.4 mg/kg.

For the molecule `Fc1ccc(CCN2CCC(Nc3nc4ccccc4n3Cc3ccccc3)CC2)cc1`, the ED50 is 1.25 mg/kg in test [2] and > 2.5 mg/kg in test [5].

`Clc1ccc(Cn2c(NC3CCN(CCc4ccccc4)CC3)nc3ccccc32)cc1` had an ED50 in test [2] of 2.5 mg/kg.

In the case of `CCOc1ccc(CCN2CCC(Nc3nc4ccccc4n3Cc3ccccc3)CC2)cc1`, the ED50 in test [2] is 1.25 mg/kg; in test [5], 0.63 mg/kg.

Consider `c1ccc(CCN2CCC(Nc3nc4ccccc4n3Cc3ccccc3)CC2)cc1`, for which the ED50 in the test on Cavia porcellus [1] was 0.25 mg/kg; with Cavia porcellus [3], 0.35 mg/kg; with Cavia porcellus [4], 0.25 mg/kg; in test [5], 3.5 mg/kg.

`O=c1[nH]c2ccccc2n1CCCN1CCN(C(c2ccccc2)c2ccccc2)CC1` [OXATOMIDE]: the figures for the “PD 50” value with Cavia porcellus [3] and in the test with Cavia porcellus [4] were >5 mg/kg and 0.18 mg/kg, respectively. For the same molecule, the ED50 in test [6] was 5.37 mg/kg.

Turning to `c1ccc(CCCN2CCC(Nc3nc4ccccc4n3Cc3ccccc3)CC2)cc1`, the ED50 in the test with Cavia porcellus [1] is > 0.6 mg/kg; in test [2] it was 2.5 mg/kg; with Cavia porcellus [3] it was 0.35 mg/kg; with Cavia porcellus [4], 0.35 mg/kg.

For the molecule `CN1CCC(Nc2nc3ccccc3n2Cc2ccccc2)CC1`, the ED50 in test [6] was > 2.5 mg/kg; in test [7], 0.31 mg/kg.

Consider `N#CC1(c2ccccc2)CCC(N2CCC(Nc3nc4ccccc4n3Cc3ccccc3)CC2)CC1` (stereo not drawn), for which, in test [2], the ED50 amounted to 2.5 mg/kg.

Take `COc1ccc(CCN2CCC(Nc3nc4ccccc4n3Cc3ccccc3)CC2)cc1`: the ED50 amounted to 0.16 mg/kg with Cavia porcellus [1]; 1.25 mg/kg in test [2]; 0.08 mg/kg in the test with Cavia porcellus [3]; 0.25 mg/kg with Cavia porcellus [4]; 0.63 mg/kg in test [5].

On to `CCn1nnn(CCN2CCC(Nc3nc4ccccc4n3Cc3ccccc3)CC2)c1=O`, for which the values for the ED50 in test [2] and in test [5] were 0.31 mg/kg and > 2.5 mg/kg, respectively.

As for `COc1cccc(CCN2CCC(Nc3nc4ccccc4n3Cc3ccccc3)CC2)c1`, the ED50 was found to be 0.63 mg/kg in test [2] and 0.31 mg/kg in test [5].

On to `Fc1ccc(Cn2c(NC3CCN(CCc4ccccc4)CC3)nc3ccccc32)cc1`, for which the ED50 was 0.12 mg/kg with Cavia porcellus [1]; 0.31 mg/kg in test [2]; 0.08 mg/kg with Cavia porcellus [3]; 0.45 mg/kg in the test on Cavia porcellus [4]; 0.63 mg/kg in test [5].

For the molecule `c1ccc(Cn2c(NC3CCN(CC4COc5ccccc5O4)CC3)nc3ccccc32)cc1` (stereo not drawn), the ED50 in test [2] came to 2.5 mg/kg.

On to `C(=C\c1ccccc1)/CN1CCC(Nc2nc3ccccc3n2Cc2ccccc2)CC1`, for which the ED50 in test [2] is 1.25 mg/kg; in test [5] it was > 2.5 mg/kg.

In test [2], `Clc1ccc(CCN2CCC(Nc3nc4ccccc4n3Cc3ccccc3)CC2)cc1` registered an ED50 of 2.5 mg/kg.

Molecule `CC(c1ccccc1)n1c(NC2CCN(CCc3ccccc3)CC2)nc2ccccc21` (stereo not drawn) yielded an ED50 in test [2] of 2.5 mg/kg.

As for `c1ccc(Cn2c(NC3CCN(C4CCCCC4)CC3)nc3ccccc32)cc1`, the ED50 in test [6] was > 2.5 mg/kg; in test [7], 0.63 mg/kg.

`CCCCn1c(N(C)C2CCN(CCc3ccccc3)CC2)nc2ccccc21`: the ED50 in test [2] was 2.5 mg/kg.
